Reference: publication PMC3957490 (Neuron, 2014)

Experiments:
Assay type in all cases: cell-based
[1] = target: T1, 2AC1/2AC2 (tagged GluN1/GluN2A) (Rattus norvegicus, UniProt P35439+Q00959); assay: two-electrode voltage clamp, Xenopus oocytes
Outline: (§1)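 Oocytes injected with about 10 ng total cRNA of rat GluN1-1a plus wild-type or C1/C2-tagged GluN2 (tagged at 1:6:6); two-electrode voltage clamp. GluN2A-selective antagonists: 100 μM glutamate + 3 μM glycine. Divalent metal inhibitor: 50 μM glutamate + 50 μM glycine, −20 mV, kept below 300 nM, pH 7.3 (also 7.8, 6.8). GluN2B-selective antagonists: 100 μM glutamate + 50 μM glycine, −40 mV. IC50 from fitted concentration-response data, mean ± SEM over N oocytes.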

[2] = target: T2, wt 2A/2A (wild type GluN1/GluN2A) (Rattus norvegicus, UniProt P35439+Q00959); assay: two-electrode voltage clamp, Xenopus oocytes
Outline: as §1

[3] = target: T3, 2AC1/2BAC2 (GluN1/GluN2A/GluN2B triheteromer) (Rattus norvegicus, UniProt P35439+Q00959+Q00960); assay: two-electrode voltage clamp, Xenopus oocytes
[4] = target: wt 2B/2B (wild type GluN1/GluN2B) (Rattus norvegicus, UniProt P35439+Q00960); assay: whole-cell patch clamp, HEK293 cells; conditions: agonist; […] glutamate, […] glycine
[5] = target: T3, 2AC1/2BAC2 (GluN1/GluN2A/GluN2B triheteromer); assay: whole-cell patch clamp, HEK293 cells; conditions: agonist; […] glutamate, […] glycine
[6] = target: T1, 2AC1/2AC2 (tagged GluN1/GluN2A); assay: whole-cell patch clamp, HEK293 cells; conditions: agonist; […] glutamate, […] glycine
[7] = target: 2BAC1/2BAC2 (tagged GluN1/GluN2B with GluN2A CTD) (Rattus norvegicus, UniProt P35439+Q00960); assay: whole-cell patch clamp, HEK293 cells; conditions: agonist; […] glutamate, […] glycine
[8] = target: T2, wt 2A/2A (wild type GluN1/GluN2A); assay: whole-cell patch clamp, HEK293 cells; conditions: agonist; […] glutamate, […] glycine

T1 sequence (Q00959 23-1464, other chains not shown): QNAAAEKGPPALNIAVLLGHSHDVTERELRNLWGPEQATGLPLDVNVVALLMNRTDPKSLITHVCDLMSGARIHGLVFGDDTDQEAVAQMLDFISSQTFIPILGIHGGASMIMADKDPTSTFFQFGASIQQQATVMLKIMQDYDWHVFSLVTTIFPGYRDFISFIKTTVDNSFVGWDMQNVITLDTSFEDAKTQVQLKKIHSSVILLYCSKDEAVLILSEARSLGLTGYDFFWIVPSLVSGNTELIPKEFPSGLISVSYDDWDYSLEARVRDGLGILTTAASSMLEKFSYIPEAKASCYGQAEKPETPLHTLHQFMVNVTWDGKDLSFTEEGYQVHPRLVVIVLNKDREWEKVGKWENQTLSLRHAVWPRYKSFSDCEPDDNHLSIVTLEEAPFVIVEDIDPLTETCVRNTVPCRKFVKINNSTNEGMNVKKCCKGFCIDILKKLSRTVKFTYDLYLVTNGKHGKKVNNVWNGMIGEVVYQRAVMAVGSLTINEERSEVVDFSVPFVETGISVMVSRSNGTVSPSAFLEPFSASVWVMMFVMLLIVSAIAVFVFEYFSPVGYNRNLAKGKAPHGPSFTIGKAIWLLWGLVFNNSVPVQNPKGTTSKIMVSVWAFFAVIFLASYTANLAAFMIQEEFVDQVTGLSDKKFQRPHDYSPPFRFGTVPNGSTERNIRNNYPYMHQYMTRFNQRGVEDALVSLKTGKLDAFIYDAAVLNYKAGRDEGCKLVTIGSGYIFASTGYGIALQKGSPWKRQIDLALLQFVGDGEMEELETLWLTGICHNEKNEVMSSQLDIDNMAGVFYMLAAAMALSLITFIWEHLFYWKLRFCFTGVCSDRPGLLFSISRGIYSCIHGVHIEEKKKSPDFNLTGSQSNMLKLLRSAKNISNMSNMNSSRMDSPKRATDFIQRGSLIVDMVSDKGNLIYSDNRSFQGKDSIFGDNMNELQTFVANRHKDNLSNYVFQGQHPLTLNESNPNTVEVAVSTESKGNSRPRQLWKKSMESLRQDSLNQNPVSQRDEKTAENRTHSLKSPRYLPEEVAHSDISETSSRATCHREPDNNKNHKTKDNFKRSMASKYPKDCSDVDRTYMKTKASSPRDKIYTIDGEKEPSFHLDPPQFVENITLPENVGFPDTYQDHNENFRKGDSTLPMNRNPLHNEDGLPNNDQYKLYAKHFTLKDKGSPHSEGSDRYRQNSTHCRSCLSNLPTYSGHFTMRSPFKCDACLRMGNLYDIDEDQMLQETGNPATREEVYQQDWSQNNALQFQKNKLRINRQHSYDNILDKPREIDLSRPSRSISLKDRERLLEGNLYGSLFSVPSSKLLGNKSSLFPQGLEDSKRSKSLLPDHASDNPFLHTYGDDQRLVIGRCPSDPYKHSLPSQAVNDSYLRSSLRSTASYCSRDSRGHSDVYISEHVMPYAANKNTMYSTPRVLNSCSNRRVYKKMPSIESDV
T2 sequence (Q00959 23-1464, other chains not shown): as above
T3 sequence (Q00959 23-1464, other chains not shown): as above

Row | IC50 [1] [nM] | IC50 [2] [nM] | IC50 [3] [nM] | Brief glutamate activation (5 ms) / τweighted [4] [ms] | Brief glutamate activation (5 ms) / τweighted [5] [ms] | Brief glutamate activation (5 ms) / τweighted [6] [ms] | Brief glutamate activation (5 ms) / τweighted [7] [ms] | Brief glutamate activation (5 ms) / τweighted [8] [ms] | SMILES
1 | 360 ± 20 | 370 ± 30 | 1350 ± 130 |  |  |  |  |  | O=C(NNC(=O)c1ccc(CNS(=O)(=O)c2ccc(F)c(Cl)c2)cc1)c1ccccc1 [TCN-201]
2 |  |  |  | 314 ± 13 | 57 ± 4 | 33 ± 2 | 274 ± 24 | 32 ± 1 | N[C@@H](CCC(=O)O)C(=O)O [glutamate]
